Legend:
Leukemia cell = assay: Antitumor activity against human Leukemia cells after 48 hrs by SRB assay; assay type: functional; conditions: for TGI: read-out: pTGI (converted)
Procedure, shortened: (§1)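 NCI 60-cell panel two-stage screen: a single-dose pass at 10^-5 M, then five-dose testing for active compounds. Compounds were dissolved in DMSO and tested at five 10-fold dilutions, the highest 10^-4 M (10^-3 M in some cases). Results are given as the negative log molar concentration at three end points: pGI50, pTGI (total growth inhibition) and pLC50. Means are panel-subtype averages.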

[1] = Antitumor activity against human prostate cancer cells after 48 hrs by SRB assay; assay type: functional, Cancer cell lines; conditions: for TGI: read-out: pTGI (converted); procedure, shortened: as §1
Melanoma cell = assay: Antitumor activity against human Melanoma cells after 48 hrs by SRB assay; assay type: functional; conditions: for TGI: read-out: pTGI (converted); for CC50: read-out: pLC50 (the source's name) (converted); procedure, shortened: as §1
[2] = Antitumor activity against human CNS cancer cells after 48 hrs by SRB assay; assay type: functional, Cancer cell lines; conditions: for TGI: read-out: pTGI (converted); procedure, shortened: as §1
[3] = Antitumor activity against human ovarian cancer cells after 48 hrs by SRB assay; assay type: functional, Cancer cell lines; conditions: for TGI: read-out: pTGI (converted); procedure, shortened: as §1
[4] = Antitumor activity against human Breast cancer cells after 48 hrs by SRB assay; assay type: functional, Cancer cell lines; conditions: for TGI: read-out: pTGI (converted); procedure, shortened: as §1
[5] = Antitumor activity against human Colon cancer cells after 48 hrs by SRB assay; assay type: functional, Cancer cell lines; conditions: for GI50 / TGI / LC50 (50% lethal concentration): Homo sapiens, Cancer cell lines, 48 h; for TGI: read-out: pTGI (converted); procedure, shortened: as §1
NSCLC = assay: Antitumor activity against human NSCLC cells after 48 hrs by SRB assay; assay type: functional; conditions: for TGI: read-out: pTGI (converted); procedure, shortened: as §1
[6] = Antitumor activity against human renal cancer cells after 48 hrs by SRB assay; assay type: functional, Cancer cell lines; conditions: for GI50 / TGI / LC50 (concentration killing 50% of cells): Homo sapiens, Cancer cell lines, 48 h; for TGI: read-out: pTGI (converted); procedure, shortened: as §1
[7] = Homo sapiens, Leukemia cell, 48 h
[8] = Homo sapiens, Cancer cell lines, 48 h
[9] = Homo sapiens, Melanoma cell, 48 h, read-out: pGI50 (converted)
[10] = Homo sapiens, Cancer cell lines, 48 h, read-out: pGI50 (converted)
[11] = Homo sapiens, Melanoma cell, 48 h

| Structure (SMILES) | GI (Leukemia cell) [µM] | GI50 (Leukemia cell; [7]) [µM] | GI [1] [µM] | GI50 [1, 8] [µM] | GI50 (Melanoma cell) [µM] | GI50 (Melanoma cell; [9]) [µM] | GI50 [2] [µM] | GI50 [2, 10] [µM] | GI [3] [µM] | GI50 [3, 8] [µM] | GI [4] [µM] | GI50 [4, 8] [µM] | GI [5] [µM] | GI50 [5] [µM] | GI (NSCLC) [µM] | GI50 (NSCLC; Homo sapiens, NSCLC, 48 h) [µM] | GI [6] [µM] | GI50 [6] [µM] | TGI (Melanoma cell; [11]) [µM] | TGI [5] [µM] | further results |
| --- | --- | --- | --- | --- | --- | --- | --- | --- | --- | --- | --- | --- | --- | --- | --- | --- | --- | --- | --- | --- | --- |
| Cc1nn2c(/C=C3/C(=O)Nc4ccccc43)c(C)nc2s1 | 16.22 | 16.2 | 47.86 | 47.9 | 45.71 | 45.7 | 48.98 | 49 | 50.12 | 50.1 | 22.91 | 22.9 | 9.33 | 9.33 | 38.9 | 38.9 | 61.66 | 61.7 | – | – | – |
| Cc1cn2c(/C=C3/C(=O)Nc4ccc(F)cc43)c(C)nc2s1 | 4.57 | 4.57 | 9.55 | 9.55 | 6.31 | 6.31 | 6.03 | 6.03 | 7.24 | 7.24 | 4.47 | 4.47 | 2.4 | 2.4 | 8.13 | 8.13 | 11.48 | 11.5 | 35.5 | 40.7 | TGI (Leukemia cell; [7]): 23.4 µM; TGI [1, 8]: 40.7 µM; TGI [2, 8]: 33.1 µM; TGI [3, 8]: 44.7 µM; TGI [4, 8]: 23.4 µM; TGI (NSCLC; Homo sapiens, NSCLC, 48 h): 42.7 µM; TGI [6]: 40.7 µM |
| Cc1nn2c(/C=C3/C(=O)Nc4ccccc43)c(-c3ccc(Cl)cc3)nc2s1 | 17.78 | 17.8 | 12.3 | 12.3 | 19.95 | 20 | 3.24 | 3.24 | 25.7 | 25.7 | 16.98 | 17 | 18.62 | 18.6 | 19.05 | 19.1 | 17.78 | 17.8 | 35.5 | 44.7 | TGI [1, 8]: 32.4 µM; CC50 (Melanoma cell; [11]): 47.9 µM; LC50 [2, 8]: 38.9 µM; TGI [2, 8]: 16.6 µM; TGI [4, 8]: 42.7 µM; TGI (NSCLC; Homo sapiens, NSCLC, 48 h): 45.7 µM; LC50 (concentration killing 50% of cells) [6]: 46.8 µM; TGI [6]: 33.1 µM |
| Cc1cn2c(/C=C3/C(=O)Nc4ccccc43)c(-c3ccc(Cl)cc3)nc2s1 | 18.2 | 18.2 | 9.77 | 9.77 | 9.55 | 9.55 | 6.76 | 6.76 | 10 | 10 | 6.46 | 6.46 | 10.23 | 10.2 | 8.13 | 8.13 | 3.31 | 3.31 | 19.1 | 21.4 | TGI (Leukemia cell; [7]): 44.7 µM; LC50 [1, 8]: 28.8 µM; TGI [1, 8]: 17 µM; CC50 (Melanoma cell; [11]): 32.4 µM; LC50 [2, 8]: 30.2 µM; TGI [2, 8]: 15.1 µM; LC50 (concentration killing 50% of cells) [3, 8]: 39.8 µM; TGI [3, 8]: 20.4 µM; LC50 [4, 8]: 35.5 µM; TGI [4, 8]: 17.8 µM; LC50 (50% lethal concentration) [5]: 38.9 µM; LC50 (NSCLC; Homo sapiens, NSCLC, 48 h): 38 µM; TGI (NSCLC; Homo sapiens, NSCLC, 48 h): 17.8 µM; LC50 (concentration killing 50% of cells) [6]: 33.1 µM; TGI [6]: 18.6 µM |
| Cc1cn2c(/C=C3/C(=O)N(C)c4ccccc43)c(C)nc2s1 | 5.01 | 5.01 | 21.38 | 21.4 | 13.18 | 13.2 | 8.71 | 8.71 | 15.49 | 15.5 | 5.5 | 5.5 | 4.57 | 4.57 | 17.78 | 17.8 | 22.39 | 22.4 | 72.4 | 69.2 | TGI (Leukemia cell; [7]): 20.9 µM; TGI [2, 8]: 51.3 µM; TGI [3, 8]: 74.1 µM; TGI [4, 8]: 55 µM; TGI (NSCLC; Homo sapiens, NSCLC, 48 h): 75.9 µM; TGI [6]: 97.7 µM |
| COc1ccc2c(c1)/C(=C\c1c(-c3ccc(C)cc3)nc3sc(C)cn13)C(=O)N2 | 4.07 | 4.07 | 4.68 | 4.68 | 16.22 | 16.2 | 14.45 | 14.5 | 18.2 | 18.2 | 12.88 | 12.9 | 12.88 | 12.9 | 14.45 | 14.5 | 13.18 | 13.2 | 55 | 66.1 | TGI (Leukemia cell; [7]): 51.3 µM; TGI [3, 8]: 97.7 µM; TGI (NSCLC; Homo sapiens, NSCLC, 48 h): 77.6 µM; TGI [6]: 67.6 µM |
| COc1ccc2c(c1)/C(=C\c1c(-c3cc(OC)ccc3OC)nc3sc(C)cn13)C(=O)N2C | 15.85 | 15.8 | 30.9 | 30.9 | 25.12 | 25.1 | 23.99 | 24 | 25.7 | 25.7 | 28.84 | 28.8 | 33.11 | 33.1 | 28.84 | 28.8 | 30.9 | 30.9 | 56.2 | 81.3 | TGI (Leukemia cell; [7]): 63.1 µM; TGI [1, 8]: 97.7 µM; TGI [2, 8]: 74.1 µM; TGI [3, 8]: 91.2 µM; TGI [4, 8]: 95.5 µM; TGI (NSCLC; Homo sapiens, NSCLC, 48 h): 89.1 µM; TGI [6]: 97.7 µM |
| COc1ccc(OC)c(-c2nc3sccn3c2/C=C2/C(=O)N(C)c3ccccc32)c1 | 7.41 | 7.41 | 25.12 | 25.1 | 19.5 | 19.5 | 21.38 | 21.4 | 29.51 | 29.5 | 15.85 | 15.8 | 23.44 | 23.4 | 26.92 | 26.9 | 27.54 | 27.5 | 47.9 | 67.6 | LC50 (concentration killing 50% of cells) (Leukemia cell; [7]): 97.7 µM; TGI (Leukemia cell; [7]): 44.7 µM; TGI [1, 8]: 91.2 µM; CC50 (Melanoma cell; [11]): 87.1 µM; LC50 [2, 8]: 97.7 µM; TGI [2, 8]: 57.5 µM; TGI [3, 8]: 81.3 µM; TGI [4, 8]: 53.7 µM; LC50 (50% lethal concentration) [5]: 95.5 µM; TGI (NSCLC; Homo sapiens, NSCLC, 48 h): 74.1 µM; TGI [6]: 72.4 µM |
